Source: ChEMBL document CHEMBL3120102, “Structure-based design, synthesis and biological evaluation of novel anthra[1,2-d]imidazole-6,11-dione homologues as potential antitumor agents” (2013)

Experiments:
Assay type in all cases: functional
MCF7 = experiment: Cytotoxicity against human MCF7 cells assessed as growth inhibition after 48 hrs by SRB assay
Method in brief: (§1)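 NCI 60-cell-line screen, five-dose stage: each cell line exposed for 48 h to five concentrations spanning five log steps; cellular protein measured by sulforhodamine B colorimetry. A time-zero cell control and plates without drug are used to derive GI50, TGI and LC50 from log-concentration dose-response curves.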

MDA-MB-468 = experiment: Cytotoxicity against human MDA-MB-468 cells assessed as cell growth at 10 uM after 48 hrs by SRB assay; details: MDA-MB-468, 48 h, read-out: Activity
Method in brief: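 First stage of the NCI 60 human tumour cell line screen: a single dose is tested against every line. Cell growth is read as cellular protein by sulforhodamine B colorimetry after 48 h of drug exposure, with reference to a time-zero control and to untreated plates.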

UACC-62 = experiment: Cytotoxicity against human UACC62 cells assessed as growth inhibition after 48 hrs by SRB assay
Method in brief: (§2)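 NCI 60-cell-line screen, two stages. Five-dose testing at […]. Cellular protein measured by sulforhodamine B colorimetry after 48 h drug exposure. A time-zero control and drug-free plates are used to derive GI50, TGI and LC50 from dose-response curves plotted as log10 concentration per cell line.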

HT-29 = experiment: Cytotoxicity against human HT-29 cells assessed as growth inhibition after 48 hrs by SRB assay
Method in brief: (§3)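 NCI 60-cell-line five-dose screen at […]. Drug exposure was 48 h, followed by sulforhodamine B protein staining. GI50, TGI and LC50 were calculated against a time-zero control and untreated plates, with dose–response curves plotted from log10 concentration.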

[1] = (§4) Cytotoxicity against human UO31 cells assessed as growth inhibition after 48 hrs by SRB assay; details: UO-31, 48 h; method in brief: as §2
UO-31 = experiment: as §4; method in brief: as §2
RXF 393 = experiment: Cytotoxicity against human RXF393 cells assessed as growth inhibition after 48 hrs by SRB assay; method in brief: as §1
SF-539 = experiment: Cytotoxicity against human SF539 cells assessed as growth inhibition after 48 hrs by SRB assay; method in brief: as §1
CAKI-1 = experiment: Cytotoxicity against human CAKI-1 cells assessed as cell growth at 10 uM after 48 hrs by SRB assay; details: CAKI-1, 48 h, read-out: Activity
[2] = (§5) Cytotoxicity against human OVCAR4 cells assessed as growth inhibition after 48 hrs by SRB assay; details: OVCAR-4, 48 h; method in brief: as §1
OVCAR-4 = experiment: as §5; method in brief: as §1
K562 = experiment: Cytotoxicity against human K562 cells assessed as growth inhibition after 48 hrs by SRB assay; method in brief: as §3
COLO 205 = experiment: Cytotoxicity against human COLO205 cells assessed as growth inhibition after 48 hrs by SRB assay; method in brief: as §3
[3] = (§6) Cytotoxicity against human NCI-ADR-RES cells assessed as growth inhibition after 48 hrs by SRB assay; method in brief: as §1
NCI/ADR-RES = experiment: as §6; method in brief: as §1
SNB-19 = experiment: Cytotoxicity against human SNB19 cells assessed as growth inhibition after 48 hrs by SRB assay; method in brief: as §2
786-0 = experiment: Cytotoxicity against human 786-0 cells assessed as growth inhibition after 48 hrs by SRB assay; method in brief: as §3
NCI-H460 = experiment: Cytotoxicity against human NCI-H460 cells assessed as growth inhibition after 48 hrs by SRB assay; method in brief: as §1
SN12C = experiment: Cytotoxicity against human SN12C cells assessed as growth inhibition after 48 hrs by SRB assay; method in brief: as §2
SK-MEL-5 = experiment: Cytotoxicity against human SK-MEL-5 cells assessed as growth inhibition after 48 hrs by SRB assay; method in brief: as §1
NCI-H23 = experiment: Cytotoxicity against human NCI-H23 cells assessed as growth inhibition after 48 hrs by SRB assay; method in brief: as §1
SK-OV-3 = experiment: Cytotoxicity against human SKOV3 cells assessed as growth inhibition after 48 hrs by SRB assay; method in brief: as §1
OVCAR-8 = experiment: Cytotoxicity against human OVCAR8 cells assessed as growth inhibition after 48 hrs by SRB assay; method in brief: as §1
[4] = (§7) Cytotoxicity against human EKVX cells assessed as growth inhibition after 48 hrs by SRB assay; method in brief: as §3
EKVX = experiment: as §7; method in brief: as §3
CCRF-CEM = experiment: Cytotoxicity against human CCRF-CEM cells assessed as growth inhibition after 48 hrs by SRB assay; method in brief: as §3
A549 = experiment: Cytotoxicity against human A549 cells assessed as growth inhibition after 48 hrs by SRB assay; method in brief: as §3
SNB-75 = experiment: Cytotoxicity against human SNB75 cells assessed as growth inhibition after 48 hrs by SRB assay; method in brief: as §2
DU-145 = experiment: Cytotoxicity against human DU145 cells assessed as growth inhibition after 48 hrs by SRB assay; method in brief: as §3
T47D = experiment: Cytotoxicity against human T47D cells assessed as growth inhibition after 48 hrs by SRB assay; method in brief: as §2

CCSc1nc2ccc3c(c2[nH]1)C(=O)c1ccccc1C3=O
growth inhibition (GI) (MCF7): Dose-dependent effect
GI50 (MCF7; MCF7, 48 h): 4.84 µM
LC50 (concentration killing 50% of cells) (MCF7; MCF7, 48 h): > 100 µM
TGI (MCF7; MCF7, 48 h): > 100 µM
growth at 10 µM (MDA-MB-468): 35.4%
growth inhibition (GI) (UACC-62): Dose-dependent effect
GI50 (UACC-62; UACC-62, 48 h): 7.73 µM
LC50 (UACC-62; UACC-62, 48 h): > 100 µM
TGI (UACC-62; UACC-62, 48 h): > 100 µM
growth inhibition (GI) (HT-29): Dose-dependent effect
GI50 (HT-29; HT-29, 48 h): 23.1 µM
TGI (HT-29; HT-29, 48 h): > 100 µM
CC50 (HT-29; HT-29, 48 h, read-out: LC50 (the source's name)): > 100 µM
GI50 [1]: 3.31 µM
LC50 [1]: > 100 µM
TGI [1]: > 100 µM
growth inhibition (GI) (UO-31): Dose-dependent effect
growth inhibition (GI) (RXF 393): Dose-dependent effect
GI50 (RXF 393; RXF 393, 48 h): 5.17 µM
TGI (RXF 393; RXF 393, 48 h): > 100 µM
CC50 (RXF 393; RXF 393, 48 h, read-out: LC50 (the source's name)): > 100 µM
growth inhibition (GI) (SF-539): Dose-dependent effect
GI50 (SF-539; SF-539, 48 h): 22.9 µM
TGI (SF-539; SF-539, 48 h): > 100 µM
CC50 (SF-539; SF-539, 48 h, read-out: LC50 (the source's name)): > 100 µM
growth at 10 µM (CAKI-1): -8.01%
GI50 [2]: 3.17 µM
LC50 (concentration killing 50% of cells) [2]: > 100 µM
TGI [2]: > 100 µM
growth inhibition (GI) (OVCAR-4): Dose-dependent effect
growth inhibition (GI) (K562): Dose-dependent effect
GI50 (K562; K562, 48 h): 13.5 µM
TGI (K562; K562, 48 h): > 100 µM
CC50 (K562; K562, 48 h, read-out: LC50 (the source's name)): > 100 µM
growth inhibition (GI) (COLO 205): Dose-dependent effect
GI50 (COLO 205; COLO 205, 48 h): 17.4 µM
LC50 (COLO 205; COLO 205, 48 h): > 100 µM
TGI (COLO 205; COLO 205, 48 h): > 100 µM
GI50 [3]: 8.04 µM
LC50 (concentration causing 50% net cell kill) [3]: > 100 µM
TGI [3]: > 100 µM
growth inhibition (GI) (NCI/ADR-RES): Dose-dependent effect
growth inhibition (GI) (SNB-19): Dose-dependent effect
GI50 (SNB-19; SNB-19, 48 h): > 100 µM
LC50 (SNB-19; SNB-19, 48 h): > 100 µM
TGI (SNB-19; SNB-19, 48 h): > 100 µM
growth inhibition (GI) (786-0): Dose-dependent effect
GI50 (786-0; 786-0, 48 h): 46.7 µM
LC50 (concentration causing 50% net cell kill) (786-0; 786-0, 48 h): > 100 µM
TGI (786-0; 786-0, 48 h): > 100 µM
growth inhibition (GI) (NCI-H460): Dose-dependent effect
GI50 (NCI-H460; NCI-H460, 48 h): 5.49 µM
LC50 (NCI-H460; NCI-H460, 48 h): > 100 µM
TGI (NCI-H460; NCI-H460, 48 h): > 100 µM
GI50 (SN12C): 10.3 µM
TGI (SN12C): > 100 µM
growth inhibition (GI) (SN12C): Dose-dependent effect
CC50 (SN12C; read-out: LC50 (the source's name)): > 100 µM
growth inhibition (GI) (SK-MEL-5): Dose-dependent effect
GI50 (SK-MEL-5; SK-MEL-5, 48 h): 33.6 µM
LC50 (concentration killing 50% of cells relative to time zero) (SK-MEL-5; SK-MEL-5, 48 h): > 100 µM
TGI (SK-MEL-5; SK-MEL-5, 48 h): > 100 µM
growth inhibition (GI) (NCI-H23): Dose-dependent effect
GI50 (NCI-H23; NCI-H23, 48 h): 8.6 µM
LC50 (NCI-H23; NCI-H23, 48 h): > 100 µM
TGI (NCI-H23; NCI-H23, 48 h): > 100 µM
growth inhibition (GI) (SK-OV-3): Dose-dependent effect
GI50 (SK-OV-3; SK-OV-3, 48 h): 3.8 µM
LC50 (concentration killing 50% of cells present at time zero) (SK-OV-3; SK-OV-3, 48 h): > 100 µM
TGI (SK-OV-3; SK-OV-3, 48 h): > 100 µM
growth inhibition (GI) (OVCAR-8): Dose-dependent effect
GI50 (OVCAR-8; OVCAR-8, 48 h): 15.1 µM
LC50 (OVCAR-8; OVCAR-8, 48 h): > 100 µM
TGI (OVCAR-8; OVCAR-8, 48 h): > 100 µM
GI50 [4]: 2.13 µM
LC50 [4]: > 100 µM
TGI [4]: 29 µM
growth inhibition (GI) (EKVX): Dose-dependent effect
GI50 (CCRF-CEM): 3.66 µM
LC50 (CCRF-CEM): > 100 µM
TGI (CCRF-CEM): > 100 µM
growth inhibition (GI) (CCRF-CEM): Dose-dependent effect
growth inhibition (GI) (A549): Dose-dependent effect
GI50 (A549; A549, 48 h): 9.67 µM
LC50 (concentration killing 50% of cells) (A549; A549, 48 h): > 100 µM
TGI (A549; A549, 48 h): > 100 µM
growth inhibition (GI) (SNB-75): Dose-dependent effect
GI50 (SNB-75; SNB-75, 48 h): 10.1 µM
LC50 (SNB-75; SNB-75, 48 h): > 100 µM
TGI (SNB-75; SNB-75, 48 h): 84.9 µM
growth inhibition (GI) (DU-145): Dose-dependent effect
GI50 (DU-145; DU-145, 48 h): 7.02 µM
TGI (DU-145; DU-145, 48 h): > 100 µM
CC50 (DU-145; DU-145, 48 h, read-out: LC50 (the source's name)): > 100 µM
GI50 (T47D): 4.21 µM
LC50 (T47D): > 100 µM
TGI (T47D): > 100 µM
growth inhibition (GI) (T47D): Dose-dependent effect
